From article PMC6753935 (Journal of Clinical and Translational Science, 2019)
Where two headings read alike, the source gives them in different places.

Experiments:
[1] = tested on: human platelets in platelet-rich plasma (PRP); assay: In vitro platelet aggregation in PRP of healthy human volunteers; assay type: cell-based
Outline: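 Healthy donors' venous blood was anticoagulated with citrate (0.38% final), PPACK (0.1 or 0.3 mM final) or heparin (15.8 USP U/ml). PRP was spun at 650 × g for 4 min at room temperature. Aspirin 0.83 mM final for 10 min, then test compound (0.01–3 µM final) for 20 min. Aggregation induced by arachidonic acid 1.5 mM or ADP 5 µM. IC50 from initial-slope inhibition by Hill-equation fit.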

[2] = tested on: platelets in platelet-rich plasma (PRP); assay: ADP-induced platelet aggregation in PRP from NHPs dosed with RUC-4 IM; assay type: in vivo, cynomolgus monkey (Macaca fascicularis)
Outline: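 Six adult male monkeys (3.6–4.8 y; two per dose) got a single unsedated IM injection (0.064 ml/kg) at 1, 1.93 or 3.86 mg/kg. Citrated blood was drawn pre-dose and at 30, 120 and 270 min, plus ~27 h at the top dose. PRP was adjusted to 3 × 10^5/μl with PPP. Light-transmission aggregation at 37°C with stirring, 5 µM ADP. Percent inhibition of the initial slope versus untreated sample.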

[3] = molecular target: αIIbβ3 (Homo sapiens, UniProt P05106+P08514); assay type: cell-based; settings: five donors, p < 0.0001
[4] = tested on: platelets in platelet-rich plasma (PRP); assay: Light transmission platelet aggregation, RUC-4 IC50 in NHP PRP; assay type: cell-based, cynomolgus monkey (Macaca fascicularis); settings: read-out: RUC-4 IC50 for platelet aggregation in NHP, mean ± SD; 5 µM ADP, citrated PRP, initial slope, 4 animals
[5] = Pharmacokinetics: RUC-4 whole blood concentrations after IM, SC; assay type: in vivo, cynomolgus monkey (Macaca fascicularis); settings: for Bioavailability: compared to IV
Outline: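 Six male monkeys (two per dose: 1, 1.93, 3.86 mg/kg) received single IV, IM or SC injections (0.064 ml/kg; SC into the abdomen). Repeat arms spanned ~6 months with washout. Blood was sampled pre-dose and at 5–270 min, plus 1 min post-IV. Whole-blood levels measured by LC-MS/MS (HILIC; quadratic curve 5–5000 ng/ml). Non-compartmental analysis; bioavailability relative to IV.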

[6] = Clinical pathology: complete blood counts; assay type: in vivo, cynomolgus monkey (Macaca fascicularis); settings: arms 1, 2 and 5
Outline: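 Same six male monkeys, dosed IM, IV or SC across five arms. EDTA blood for complete counts was drawn pre-dose and at 30, 120 and 270 min post-dose in arms 1–2. Sampling was pre-dose and 15 min in arm 3, 45 min in arm 4, and 120 min in arm 5. Hematocrit and platelet count were recorded.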

Chain of αIIbβ3 (P08514 32-887 limits assumed): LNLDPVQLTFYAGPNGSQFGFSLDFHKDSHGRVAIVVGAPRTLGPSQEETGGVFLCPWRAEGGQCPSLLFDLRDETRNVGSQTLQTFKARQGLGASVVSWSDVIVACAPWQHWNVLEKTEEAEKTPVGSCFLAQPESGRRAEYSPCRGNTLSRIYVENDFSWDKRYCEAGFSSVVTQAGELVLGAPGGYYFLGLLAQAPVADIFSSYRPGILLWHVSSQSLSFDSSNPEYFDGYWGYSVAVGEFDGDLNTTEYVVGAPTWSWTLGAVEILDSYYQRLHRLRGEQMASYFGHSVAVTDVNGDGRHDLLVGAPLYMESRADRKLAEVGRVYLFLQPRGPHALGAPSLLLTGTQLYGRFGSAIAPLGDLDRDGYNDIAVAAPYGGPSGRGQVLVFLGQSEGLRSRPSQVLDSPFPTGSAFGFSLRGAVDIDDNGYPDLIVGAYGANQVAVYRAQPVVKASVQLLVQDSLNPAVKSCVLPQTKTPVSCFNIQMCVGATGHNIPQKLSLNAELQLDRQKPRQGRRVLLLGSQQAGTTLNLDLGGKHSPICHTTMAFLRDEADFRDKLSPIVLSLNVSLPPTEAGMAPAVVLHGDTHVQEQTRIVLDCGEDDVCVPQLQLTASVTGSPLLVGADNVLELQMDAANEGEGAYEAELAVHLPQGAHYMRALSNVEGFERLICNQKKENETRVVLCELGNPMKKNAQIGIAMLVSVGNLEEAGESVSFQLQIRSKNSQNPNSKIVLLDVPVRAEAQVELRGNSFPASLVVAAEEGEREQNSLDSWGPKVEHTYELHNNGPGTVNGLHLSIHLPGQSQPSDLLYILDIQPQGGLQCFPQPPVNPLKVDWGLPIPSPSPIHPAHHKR
Chain of αIIbβ3 (P08514 891-1039 partner limits assumed): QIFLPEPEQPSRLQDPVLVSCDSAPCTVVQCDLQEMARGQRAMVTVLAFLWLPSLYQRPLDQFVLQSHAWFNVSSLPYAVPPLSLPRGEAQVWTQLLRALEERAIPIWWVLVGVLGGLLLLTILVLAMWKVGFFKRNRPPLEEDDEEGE
Chain of αIIbβ3 (P05106 27-788): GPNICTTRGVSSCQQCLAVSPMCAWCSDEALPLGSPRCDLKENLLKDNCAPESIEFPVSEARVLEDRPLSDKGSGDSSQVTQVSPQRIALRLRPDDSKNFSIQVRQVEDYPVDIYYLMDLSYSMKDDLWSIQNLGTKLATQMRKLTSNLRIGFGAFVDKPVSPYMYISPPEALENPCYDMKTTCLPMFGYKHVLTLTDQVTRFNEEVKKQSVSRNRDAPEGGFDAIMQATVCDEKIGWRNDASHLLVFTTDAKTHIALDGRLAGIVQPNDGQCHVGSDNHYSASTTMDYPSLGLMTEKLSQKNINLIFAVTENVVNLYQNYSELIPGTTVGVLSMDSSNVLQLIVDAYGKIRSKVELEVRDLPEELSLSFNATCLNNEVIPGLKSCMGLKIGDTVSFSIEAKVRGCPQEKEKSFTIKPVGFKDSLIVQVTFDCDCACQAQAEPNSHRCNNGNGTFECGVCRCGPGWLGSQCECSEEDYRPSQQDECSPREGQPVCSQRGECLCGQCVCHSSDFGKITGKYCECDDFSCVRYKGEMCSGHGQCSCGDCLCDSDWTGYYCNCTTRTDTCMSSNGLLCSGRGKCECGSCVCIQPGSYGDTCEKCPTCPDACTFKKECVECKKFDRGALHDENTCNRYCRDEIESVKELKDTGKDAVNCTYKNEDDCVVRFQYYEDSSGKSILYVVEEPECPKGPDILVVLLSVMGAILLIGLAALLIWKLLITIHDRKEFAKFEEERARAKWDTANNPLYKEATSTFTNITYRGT

SMILES: CC(=O)Oc1ccccc1C(=O)O [Aspirin, acetyl salicylic acid, reference compound]
- Effect on arachidonic-acid-induced platelet aggregation ([1]; aspirin 0.83 mM, arachidonic acid 1.5 mM, citrated PRP): eliminated

SMILES: NCC(=O)Nc1cncc(-c2nn3c(=O)cc(N4CCNCC4)nc3s2)c1 [RUC-4]
- Difference in RUC-4 IC50, citrate versus heparin and PPACK ([1]; lower IC50 in PRP from citrate-anticoagulated blood): approximately twofold
- IC50 ([1]; read-out: RUC-4 IC50, 20 µM TRAP, blood anticoagulated with PPACK (0.3 mM), n = 4): 122 ± 17 nM
- IC50 ([1]; read-out: RUC-4 IC50, 20 µM TRAP, blood anticoagulated with heparin (15.8 U/ml), n = 4): 111 ± 7 nM
- IC50 ([1]; read-out: RUC-4 IC50, 20 µM TRAP, blood anticoagulated with sodium citrate (0.38%), n = 4): 66 ± 25 nM
- IC50 ([1]; read-out: RUC-4 IC50, ADP 20 µM, blood anticoagulated with PPACK (0.1 mM), n = 5): 102 ± 22 nM
- IC50 ([1]; read-out: RUC-4 IC50, ADP 20 µM, blood anticoagulated with sodium citrate (0.38%), n = 5): 54 ± 13 nM
- IC50 ([1]; read-out: RUC-4 IC50, ADP (5 µM), aspirin (0.83 mM), mean of 5 patients): 37 nM
- IC50 ([1]; read-out: RUC-4 IC50, ADP (5 µM), aspirin (0.83 mM), patient 1): 41 nM
- IC50 ([1]; read-out: RUC-4 IC50, ADP (5 µM), aspirin (0.83 mM), patient 2): 33 nM
- IC50 ([1]; read-out: RUC-4 IC50, ADP (5 µM), aspirin (0.83 mM), patient 3): 32 nM
- IC50 ([1]; read-out: RUC-4 IC50, ADP (5 µM), aspirin (0.83 mM), patient 4): 43 nM
- IC50 ([1]; read-out: RUC-4 IC50, ADP (5 µM), aspirin (0.83 mM), patient 5): 37 nM
- IC50 ([1]; read-out: RUC-4 IC50, ADP (5 µM), vehicle, mean of 5 patients): 40 nM
- IC50 ([1]; read-out: RUC-4 IC50, ADP (5 µM), vehicle, patient 1): 52 nM
- IC50 ([1]; read-out: RUC-4 IC50, ADP (5 µM), vehicle, patient 2): 38 nM
- IC50 ([1]; read-out: RUC-4 IC50, ADP (5 µM), vehicle, patient 3): 34 nM
- IC50 ([1]; read-out: RUC-4 IC50, ADP (5 µM), vehicle, patient 4): 47 nM
- IC50 ([1]; read-out: RUC-4 IC50, ADP (5 µM), vehicle, patient 5): 31 nM
- IC50 ([1]; read-out: RUC-4 IC50, arachidonic acid (1.5 mM), vehicle, mean of 5 patients): 61 nM
- IC50 ([1]; read-out: RUC-4 IC50, arachidonic acid (1.5 mM), vehicle, patient 1): 67 nM
- IC50 ([1]; read-out: RUC-4 IC50, arachidonic acid (1.5 mM), vehicle, patient 2): 52 nM
- IC50 ([1]; read-out: RUC-4 IC50, arachidonic acid (1.5 mM), vehicle, patient 3): 41 nM
- IC50 ([1]; read-out: RUC-4 IC50, arachidonic acid (1.5 mM), vehicle, patient 4): 72 nM
- IC50 ([1]; read-out: RUC-4 IC50, arachidonic acid (1.5 mM), vehicle, patient 5): 71 nM
- IC50 ([1]; read-out: RUC-4 IC50 for ADP-induced aggregation, ADP 5 µM, aspirin-treated platelets (0.83 mM), citrated PRP): 37 ± 5 nM
- Clinical observations (IM, similar at all doses, all animals): some minor bruising and red, raised areas limited to site of injection (thigh) or venipuncture
- Clinical observations (IV 1.93 mg/kg, one animal in arm 2): minor nose and gingival bleeding
- Clinical observations (IV 3.86 mg/kg, one animal in arm 2 and both animals in arm 3): vomited immediately after the IV injection
- Clinical findings (SC, resolved by ~24 hours post-dose): red discoloration of the skin at the venipuncture and administration sites and bruising at sites of injection and inguinal areas
- Tolerability (all doses, IM, IV, SC): well tolerated
- Average inhibition of the initial slope of platelet aggregation in the two animals tested ([2]; IM 1.00 mg/kg, 30 minutes): b (Values of whole blood RUC-4 levels corresponding to an average of >80% inhibition of the initial slope of platelet aggregation in the two animals tested.)
- Average inhibition of the initial slope of platelet aggregation in the two animals tested ([2]; IM 1.00 mg/kg, 120 minutes): c (Values of whole blood RUC-4 levels corresponding to an average of 0%–80% inhibition of the initial slope of platelet aggregation in the two animals tested.)
- Average inhibition of the initial slope of platelet aggregation in the two animals tested ([2]; IM 1.00 mg/kg, 270 minutes): c (Values of whole blood RUC-4 levels corresponding to an average of 0%–80% inhibition of the initial slope of platelet aggregation in the two animals tested.)
- Average inhibition of the initial slope of platelet aggregation in the two animals tested ([2]; IM 1.93 mg/kg, 30 minutes): b (Values of whole blood RUC-4 levels corresponding to an average of >80% inhibition of the initial slope of platelet aggregation in the two animals tested.)
- Average inhibition of the initial slope of platelet aggregation in the two animals tested ([2]; IM 1.93 mg/kg, 120 minutes): b (Values of whole blood RUC-4 levels corresponding to an average of >80% inhibition of the initial slope of platelet aggregation in the two animals tested.)
- Average inhibition of the initial slope of platelet aggregation in the two animals tested ([2]; IM 1.93 mg/kg, 270 minutes): c (Values of whole blood RUC-4 levels corresponding to an average of 0%–80% inhibition of the initial slope of platelet aggregation in the two animals tested.)
- Average inhibition of the initial slope of platelet aggregation in the two animals tested ([2]; IM 3.86 mg/kg, 30 minutes): b (Values of whole blood RUC-4 levels corresponding to an average of >80% inhibition of the initial slope of platelet aggregation in the two animals tested.)
- Average inhibition of the initial slope of platelet aggregation in the two animals tested ([2]; IM 3.86 mg/kg, 120 minutes): b (Values of whole blood RUC-4 levels corresponding to an average of >80% inhibition of the initial slope of platelet aggregation in the two animals tested.)
- Average inhibition of the initial slope of platelet aggregation in the two animals tested ([2]; IM 3.86 mg/kg, 270 minutes): c (Values of whole blood RUC-4 levels corresponding to an average of 0%–80% inhibition of the initial slope of platelet aggregation in the two animals tested.)
- Inhibition of the initial slope of aggregation in response to ADP ([2]; IM, all samples with whole blood RUC-4 concentration ≥ ~8 nM): > 80%
- Inhibition of the initial slope of ADP-induced aggregation ([2]; IM, all three doses (1.0, 1.93, 3.86 mg/kg), 30 minutes post-dosing): > 80%
- Average correlation between inhibition of platelet aggregation and inhibition of PAC-1 binding [3]: 0.96
- IC50 [4]: 807 ± 231 nM
- Time to peak level ([5]; 1.0 mg/kg SC): 15 min
- Time to peak blood levels ([5]; IM): ≤ 5 min
- T1/2 ([5]; IM 1.00 mg/kg): 16.8 min
- Whole blood level ([5]; IM 1.00 mg/kg, 5 minutes): 3.415 µM
- Whole blood level ([5]; IM 1.00 mg/kg, 15 minutes): 2.118 µM
- Whole blood level ([5]; IM 1.00 mg/kg, 30 minutes): 0.164 µM
- Whole blood level ([5]; IM 1.00 mg/kg, 45 minutes): 0.236 µM
- Whole blood level ([5]; IM 1.00 mg/kg, 120 minutes): < 0.008 µM
- Whole blood level ([5]; IM 1.00 mg/kg, 270 minutes): < 0.007 µM
- Bioavailability ([5]; IM 1.00 mg/kg): 1.2
- T1/2 ([5]; IM 1.93 mg/kg): 16.8 min
- Whole blood level ([5]; IM 1.93 mg/kg, 5 minutes): 3.796 µM
- Whole blood level ([5]; IM 1.93 mg/kg, 15 minutes): 3.692 µM
- Whole blood level ([5]; IM 1.93 mg/kg, 30 minutes): 0.297 µM
- Whole blood level ([5]; IM 1.93 mg/kg, 45 minutes): 0.333 µM
- Whole blood level ([5]; IM 1.93 mg/kg, 120 minutes): 0.008 µM
- Whole blood level ([5]; IM 1.93 mg/kg, 270 minutes): < 0.007 µM
- Bioavailability ([5]; IM 1.93 mg/kg): 0.80
- T1/2 ([5]; IM 3.86 mg/kg): 31.8 min
- Whole blood level ([5]; IM 3.86 mg/kg, 5 minutes): 16.009 µM
- Whole blood level ([5]; IM 3.86 mg/kg, 15 minutes): 8.783 µM
- Whole blood level ([5]; IM 3.86 mg/kg, 30 minutes): 0.837 µM
- Whole blood level ([5]; IM 3.86 mg/kg, 45 minutes): 0.952 µM
- Whole blood level ([5]; IM 3.86 mg/kg, 120 minutes): 0.016 µM
- Whole blood level ([5]; IM 3.86 mg/kg, 270 minutes): < 0.007 µM
- Bioavailability ([5]; IM 3.86 mg/kg): 0.88
- Time to peak levels ([5]; IM and SC, all doses except 1.0 mg/kg SC): ≤ 5 min
- Time to peak blood levels ([5]; SC): ≤ 5 min
- T1/2 ([5]; SC 1.00 mg/kg): 33.6 min
- Whole blood level ([5]; SC 1.00 mg/kg, 5 minutes): 0.746 µM
- Whole blood level ([5]; SC 1.00 mg/kg, 15 minutes): 0.819 µM
- Whole blood level ([5]; SC 1.00 mg/kg, 30 minutes): 0.497 µM
- Whole blood level ([5]; SC 1.00 mg/kg, 45 minutes): 0.241 µM
- Whole blood level ([5]; SC 1.00 mg/kg, 120 minutes): 0.077 µM
- Bioavailability ([5]; SC 1.00 mg/kg): 0.55
- T1/2 ([5]; SC 1.93 mg/kg): 24.6 min
- Whole blood level ([5]; SC 1.93 mg/kg, 5 minutes): 3.445 µM
- Whole blood level ([5]; SC 1.93 mg/kg, 15 minutes): 3.056 µM
- Whole blood level ([5]; SC 1.93 mg/kg, 30 minutes): 1.295 µM
- Whole blood level ([5]; SC 1.93 mg/kg, 45 minutes): 0.551 µM
- Whole blood level ([5]; SC 1.93 mg/kg, 120 minutes): 0.104 µM
- Bioavailability ([5]; SC 1.93 mg/kg): 0.78
- T1/2 ([5]; SC 3.86 mg/kg): 23.4 min
- Whole blood level ([5]; SC 3.86 mg/kg, 5 minutes): 6.036 µM
- Whole blood level ([5]; SC 3.86 mg/kg, 15 minutes): 5.310 µM
- Whole blood level ([5]; SC 3.86 mg/kg, 30 minutes): 3.523 µM
- Whole blood level ([5]; SC 3.86 mg/kg, 45 minutes): 1.098 µM
- Whole blood level ([5]; SC 3.86 mg/kg, 120 minutes): 0.225 µM
- Bioavailability ([5]; SC 3.86 mg/kg): 0.60
- Reductions in hematocrit, assessment [6]: considered consistent with the blood drawing from the animals
- Platelet counts, trend ([6]; possible exception animal 4 at 1.93 mg/kg IM): did not demonstrate obvious drug-related trends by dose or time after administration
